In ChEMBL document CHEMBL1671683, “Activity of linezolid in an in vitro pharmacokinetic-pharmacodynamic model using different dosages and Staphylococcus aureus and Enterococcus faecalis strains with and without a hypermutator phenotype” (Antimicrob Agents Chemother, 2010):

How the values were obtained:
Enterococcus faecalis [1] = experiment: Bactericidal activity against 0.5 hrs peripheral compartment culture samples of Enterococcus faecalis Ef1497 MutM3 in two-compartment pharmacokinetic/pharmacodynamic model assessed as effect on bacterial count at 200 mg, bid administered as 0.5 hr infusion; type: functional
Procedure, shortened: (§1)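 Two-compartment hollow-fibre model in cation-adjusted, protein-free MH broth, 37°C. Linezolid given as simulated 0.5-h infusion twice daily. Inoculum grown 18 h, concentrated 50-fold and placed in the peripheral compartment 3 h before t0. Peripheral samples at set times counted by dilution plating. First 10-fold dilution not plated, limiting detection to 2–3 log10 CFU/ml. Δlog CFU/ml taken from t0 count. Duplicates.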

[2] = Tmax in two-compartment pharmacokinetic/pharmacodynamic model at 600 mg, bid administered as 0.5 hrs infusion; type: ADME, organism-based; details: iv
Procedure, shortened: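 Two-compartment in vitro hollow-fibre model in cation-adjusted, protein-free Mueller-Hinton broth at 37°C. Human total-plasma linezolid profile simulated as 0.5-h infusion every 12 h for 48 h, computer-controlled syringe pump into central compartment. […] Peripheral samples assayed by validated HPLC-UV (quantification limit 0.39 μg/ml). Tmax read directly from concentration-time profiles. Run in duplicate.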

Enterococcus faecalis [3] = experiment: Bactericidal activity against 12 hrs peripheral compartment culture samples of Enterococcus faecalis Ef1497 MutM3 in two-compartment pharmacokinetic/pharmacodynamic model assessed as effect on bacterial count at 200 mg, bid administered as 0.5 hr infusion; type: functional; procedure, shortened: as §1
[4] = Tmax in two-compartment pharmacokinetic/pharmacodynamic model at 600 mg, bid administered as 0.5 hr infusion over 24 hrs; type: ADME, organism-based; details: iv
[5] = Mean residence time in two-compartment pharmacokinetic/pharmacodynamic model at 200 mg, bid administered as 0.5 hrs infusion; type: ADME, organism-based; details: iv
Enterococcus faecalis [6] = experiment: ABBC (0 to 24 hrs) in Enterococcus faecalis Ef1497 MutM3 in two-compartment pharmacokinetic/pharmacodynamic model at 600 mg, bid administered as 0.5 hr infusion for 2 days; type: functional
Procedure, shortened: (§2)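 Hollow-fibre two-compartment model in cation-adjusted, protein-free MH broth at 37°C. Human total-plasma linezolid profile simulated as 0.5-h infusion every 12 h for 48 h. Concentrated 18-h culture injected into the peripheral compartment 3 h before first sample, giving about 10^8 (E. faecalis) or 10^9 (S. aureus) CFU/ml. Viable counts by dilution plating over 0–24 h. Area indices calculated versus growth control curve. Duplicate runs.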

Staphylococcus aureus [7] = experiment: Bactericidal activity against 12.5 hrs peripheral compartment culture samples of Staphylococcus aureus RN4220 MutS2 in two-compartment pharmacokinetic/pharmacodynamic model assessed as effect on bacterial count at 600 mg, bid administered as 0.5 hr infusion; type: functional
Procedure, shortened: (§3)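 An 18-h culture concentrated 50-fold was injected into the peripheral compartment 3 h pre-sampling (~10^8 CFU/ml E. faecalis, 10^9 S. aureus). Counts came from dilution plating (detection limit 2–3 log10 CFU/ml), expressed as Δlog CFU/ml from treatment start. Run in duplicate.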

Enterococcus faecalis [8] = experiment: Bactericidal activity against 24 hrs peripheral compartment culture samples of Enterococcus faecalis Ef1497 in two-compartment pharmacokinetic/pharmacodynamic model assessed as effect on bacterial count at 800 mg, bid administered as 0.5 hr infusion; type: functional; procedure, shortened: as §3
Staphylococcus aureus [9] = experiment: Bactericidal activity against 12.5 hrs peripheral compartment culture samples of Staphylococcus aureus RN4220 in two-compartment pharmacokinetic/pharmacodynamic model assessed as effect on bacterial count at 600 mg, bid administered as 0.5 hr infusion; type: functional; procedure, shortened: as §3
Enterococcus faecalis [10] = experiment: Bactericidal activity against 13 hrs peripheral compartment culture samples of Enterococcus faecalis Ef1497 in two-compartment pharmacokinetic/pharmacodynamic model assessed as effect on bacterial count at 600 mg, bid administered as 0.5 hr infusion; type: functional; procedure, shortened: as §3
[11] = Volume of distribution at steady state in two-compartment pharmacokinetic/pharmacodynamic model at 400 mg, bid administered as 0.5 hrs infusion; type: ADME, organism-based; details: iv, read-out: Vdss
[12] = Residual concentration at the end of the administration interval in two-compartment pharmacokinetic/pharmacodynamic model at 800 mg, bid administered as 0.5 hrs infusion; type: ADME; details: iv, read-out: Drug uptake
Staphylococcus aureus [13] = experiment: Bactericidal activity against 24 hrs peripheral compartment culture samples of Staphylococcus aureus RN4220 MutS2 in two-compartment pharmacokinetic/pharmacodynamic model assessed as effect on bacterial count at 600 mg, bid administered as 0.5 hr infusion; type: functional; procedure, shortened: as §3
[14] = Cmax in two-compartment pharmacokinetic/pharmacodynamic model at 600 mg, bid administered as 0.5 hr infusion over 24 hrs; type: ADME, organism-based; set-up: dose 600 mg; details: iv
Enterococcus faecalis [15] = experiment: Bactericidal activity against 12 hrs peripheral compartment culture samples of Enterococcus faecalis Ef1497 MutM3 in two-compartment pharmacokinetic/pharmacodynamic model assessed as effect on bacterial count at 600 mg, bid administered as 0.5 hr infusion; type: functional; procedure, shortened: as §1
in vitro [16] = details: two-compartment pharmacokinetic/pharmacodynamic model, iv, 600 mg
Enterococcus faecalis [17] = experiment: Bactericidal activity against 14 hrs peripheral compartment culture samples of Enterococcus faecalis ATCC 29212 in two-compartment pharmacokinetic/pharmacodynamic model assessed as effect on bacterial count at 200 mg, bid administered as 0.5 hr infusion; type: functional; procedure, shortened: as §3
Staphylococcus aureus [18] = experiment: Bactericidal activity against 12 hrs peripheral compartment culture samples of Staphylococcus aureus RN4220 in two-compartment pharmacokinetic/pharmacodynamic model assessed as effect on bacterial count at 600 mg, bid administered as 0.5 hr infusion; type: functional; procedure, shortened: as §3
Enterococcus faecalis [19] = experiment: Bactericidal activity against 2 hrs peripheral compartment culture samples of Enterococcus faecalis ATCC 29212 in two-compartment pharmacokinetic/pharmacodynamic model assessed as effect on bacterial count at 200 mg, bid administered as 0.5 hr infusion; type: functional; procedure, shortened: as §3
[20] = Cmax in two-compartment pharmacokinetic/pharmacodynamic model at 600 mg, bid administered as 0.5 hrs infusion; type: ADME, organism-based; set-up: dose 600 mg; details: iv
[21] = Mean residence time in two-compartment pharmacokinetic/pharmacodynamic model at 800 mg, bid administered as 0.5 hrs infusion; type: ADME, organism-based; details: iv
Enterococcus faecalis [22] = experiment: Bactericidal activity against 1 hr peripheral compartment culture samples of Enterococcus faecalis ATCC 29212 in two-compartment pharmacokinetic/pharmacodynamic model assessed as effect on bacterial count at 200 mg, bid administered as 0.5 hr infusion; type: functional; procedure, shortened: as §1
Enterococcus faecalis [23] = experiment: Bactericidal activity against 13 hrs peripheral compartment culture samples of Enterococcus faecalis ATCC 29212 in two-compartment pharmacokinetic/pharmacodynamic model assessed as effect on bacterial count at 600 mg, bid administered as 0.5 hr infusion; type: functional; procedure, shortened: as §3
Enterococcus faecalis [24] = experiment: AUBC (0 to 24 hrs) in Enterococcus faecalis Ef1497 in two-compartment pharmacokinetic/pharmacodynamic model at 600 mg, bid administered as 0.5 hr infusion for 2 days; type: functional; procedure, shortened: as §2
Enterococcus faecalis [25] = experiment: T>MIC in Enterococcus faecalis ATCC 29212 in two-compartment pharmacokinetic/pharmacodynamic model at 200 mg, bid administered as 0.5 hr infusion for 2 days; type: functional
in vitro [26] = details: two-compartment pharmacokinetic/pharmacodynamic model, iv, 200 mg
Enterococcus faecalis [27] = experiment: Bactericidal activity against 2 hrs peripheral compartment culture samples of Enterococcus faecalis Ef1497 in two-compartment pharmacokinetic/pharmacodynamic model assessed as effect on bacterial count at 600 mg, bid administered as 0.5 hr infusion; type: functional; procedure, shortened: as §3

`CC(=O)NC[C@H]1CN(c2ccc(N3CCOCC3)c(F)c2)C(=O)O1` [LINEZOLID] showed a log10CFU/ml (Enterococcus faecalis [1]) of -0.009, a Tmax [2] of 0.5 h and a log10CFU/ml (Enterococcus faecalis [3]) of 0.29. It also gave a Tmax [4] of 0.5 h, an MRT [5] of 8.65 h and an ABBC (Enterococcus faecalis [6]) of -2.66 log10CFU/ml.hr. It also gave a log10CFU/ml (Staphylococcus aureus [7]) of -0.06, a log10CFU/ml (Enterococcus faecalis [8]) of -0.04 and a log10CFU/ml (Staphylococcus aureus [9]) of -0.26. The log10CFU/ml (Enterococcus faecalis [10]) was 0.09, the Vd [11] was 112 L and the concentration at 0.5 h [12] was 1150 ng/mL. The log10CFU/ml (Staphylococcus aureus [13]) was 0.52, the Cmax [14] was 14600 ng/mL and the log10CFU/ml (Enterococcus faecalis [15]) was 0.19. The half-life at 0.5 h (in vitro [16]) was 6.54 h, the log10CFU/ml (Enterococcus faecalis [17]) was 0.55 and the log10CFU/ml (Staphylococcus aureus [18]) was -0.15. It also gave a log10CFU/ml (Enterococcus faecalis [19]) of 0.09, a Cmax [20] of 13400 ng/mL and an MRT [21] of 6.55 h. It also gave a log10CFU/ml (Enterococcus faecalis [22]) of 0.14, a log10CFU/ml (Enterococcus faecalis [23]) of 0.16 and an AUBC (Enterococcus faecalis [24]) of 215.6 log10CFU/ml.hr. For the same compound, the “fT>MIC” value (Enterococcus faecalis [25]) was 8.08%, the half-life at 0.5 h (in vitro [26]) was 6.72 h and the log10CFU/ml (Enterococcus faecalis [27]) was 0.08.
